Read-outs that look alike come from different tables or passages of the source.
Assays:
[1] = tested on: SH-SY5Y cells; test: Concentration screening for nontoxic concentration; assay type: cell-based, human; conditions: 24 h, MTT
In short: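 SH-SY5Y human neuroblastoma cells grown in DMEM with 10% heat-inactivated FCS, penicillin and streptomycin at 37 °C in 5% CO2. Plated at 0.12 × 10^6 cells/ml. Test compound from 25 mM DMSO stock, screened at 5 to 30 μM. MTT (0.5 mg/ml) for 3 h at 37 °C; formazan dissolved in 0.04 M HCl/isopropanol and read at 570 nm. Expressed as % of untreated cells.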

[2] = biological target: T1, Aβ1–42 (Homo sapiens, UniProt P05067); test: TEM imaging of Aβ1–42 aggregation
T1 sequence (P05067 672-713): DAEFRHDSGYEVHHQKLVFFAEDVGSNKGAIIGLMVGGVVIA
In short: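 Aβ1–42 film dissolved by sonication in CH3CN/NaCl/NH4OH and diluted in 50 mM HEPES, pH 6.6. Mixed with test compound, with or without CuCl2, and incubated 24 h at 37 °C with gentle shaking. Sample applied to formvar/carbon Cu grids for 2 min at RT, washed with water and stained with 1% uranyl acetate for 1 min. Imaged at 200 kV, 10000–20000×.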

[3] = Antioxidant activity, DPPH radical scavenging; conditions: read-out: DPPH radical scavenging EC50
In short: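 DPPH at 0.002% in methanol mixed with the test compound in methanol at five concentrations. Incubated 30 min at RT, protected from light. Absorbance read at 517 nm against a methanol blank. %AA = 100×(A_DPPH − A_sol)/A_DPPH. Run in duplicate. EC50 taken from a plot of antioxidant activity against compound concentration.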

[4] = physiological pH, CL/CM=10, CM=1 μM; cited from earlier work
[5] = biological target: T1, Aβ1–42; conditions: cited from earlier work
[6] = biological target: T1, Aβ1–42; test: Inhibition of Cu; assay type: biochemical; conditions: read-out: Inhibition of Aβ aggregation in the presence of copper(II)
In short: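 Aβ1–42 pretreated with HFIP, held as stock in CH3CN/Na2CO3/NaOH, then diluted to 40 μM in 0.215 M phosphate, pH 8.0. Incubated 24 h at 37 °C with or without test compound (80 μM), with CuCl2 (40 μM) for the Cu(II) condition. ThT (5 μM, glycine–NaOH pH 8.5) fluorescence read at 446/485 nm, corrected for peptide-free blanks. % inhibition taken versus no compound; mean ± SEM of duplicates from two experiments.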

[7] = read-out: DPPH radical scavenging EC50, cited from earlier work

## O=C(NCC1CCN(Cc2ccccc2)CC1)c1ccc2[nH]c(-c3ccccc3O)nc2c1 [Compound 1, N-((1-benzylpiperidin-4-yl)methyl)-2-(2-hydroxyphenyl)-1H-benzo[d]imidazole-5-carboxamide]
[1]
  Highest nontoxic concentration: 2.5 µM
[2]; absence of copper
  Aβ aggregates seen by TEM: quite sparse
[2]; presence of copper
  Aβ aggregates seen by TEM: reduction of Aβ aggregates

## O=C(NCCN1CCN(Cc2ccccc2)CC1)c1ccc2[nH]c(-c3ccccc3O)nc2c1 [Compound 2, N-(2-(4-benzylpiperazin-1-yl)ethyl)-2-(2-hydroxyphenyl)-1H-benzo[d]imidazole-5-carboxamide]
[1]
  Highest nontoxic concentration: 5 µM
[3]
  EC50: 594 ± 4 µM
[4]
  pCu: 11.4
[5]; absence of copper
  Aβ aggregates seen by TEM: a reduction of Aβ aggregates was also observed
[5]; presence of copper
  Aβ aggregates seen by TEM: reduction of Aβ aggregates

## O=C(NCCN1CCN(Cc2ccccc2)CC1)c1cc2cccc(O)c2o1 [Compound 3, N-(2-(4-benzylpiperazin-1-yl)ethyl)-7-hydroxybenzofuran-2-carboxamide]
[6]
  inhibition: 35.5%

## O=C(NCC1CCN(Cc2ccccc2)CC1)c1cc2ccccc2o1 [Compound 4, N-((1-benzylpiperidin-4-yl)methyl)benzofuran-2-carboxamide]
[1]
  Highest nontoxic concentration: 30 µM

## O=C(NCCN1CCN(Cc2ccccc2)CC1)c1cc2ccccc2o1 [Compound 5, N-(2-(4-benzylpiperazin-1-yl)ethyl)benzofuran-2-carboxamide]
[1]
  Highest nontoxic concentration: 30 µM

## COc1cccc2cc(C(=O)NCC3CCN(Cc4ccccc4)CC3)oc12 [Compound 6, N-((1-benzylpiperidin-4-yl)methyl)-7-methoxy-benzofuran-2-carboxamide]
[1]
  Highest nontoxic concentration: 20 µM

## COc1cccc2cc(C(=O)NCCN3CCN(Cc4ccccc4)CC3)oc12 [Compound 7, N-(2-(4-benzylpiperazin-1-yl)ethyl)-7-methoxybenzofuran-2-carboxamide]
[1]
  Highest nontoxic concentration: 30 µM

## Nc1c2c(nc3ccccc13)CCCC2 [Tacrine, tacrine]
[7]
  EC50: > 1000 µM

## Cc1c(C)c2c(c(C)c1O)CCC(C)(C(=O)O)O2 (stereo not drawn) [Trolox]
[7]; same experimental method
  EC50: 15 µM
